Results collected from several papers.
pIC50: −log10 of the molar value.
Read-out: cell growth or viability

Structure (SMILES)	cell line	test	setting	endpoint	result
COC1=C2C[C@@H](C)C[C@H](OC)[C@H](O)[C@@H](C)/C=C(\C)[C@H](OC(N)=O)[C@@H](OC)/C=C\C=C(/C)C(=O)NC(=C(c3ccccc3)C1=O)C2=O	ARPE-19	MTT		pIC50	5.08
C=CC(=O)Nc1cc(Nc2nccc(-c3cn(C)c4ccccc34)n2)c(OC)cc1N(C)CCN(C)C	BaF3		72 h	GI50	2.76 µM
COc1cc(C(=O)c2cc3cc(N)cc(OC)c3s2)cc(OC)c1OC	human Lymphocyte	MTT	72 h	pIC50	< 4.70
COc1c2c(cc3c1OCO3)[C@]13C=C[C@H](OC)C[C@@H]1[N@](C2)C[C@H]3OC(=O)c1ccoc1	PANC-1	WST-1		pIC50	< 5.00
CCCc1cc(=O)n2nc(NCc3c(F)cc(Cl)cc3F)c(C#N)c2[nH]1	CAL-51	ATP luminescence	72 h	pIC50	< 4.30
C1COCCN1.COc1ccc(/C=C\c2cc(I)c(OC)c(I)c2)cc1OP(=O)(O)O	SF-268	SRB	48 h	GI50	0.054 µg/mL
COc1c2c(cc3c1OCO3)[C@]13C=C[C@H](OC)C[C@@H]1[N@](C2)C[C@H]3OC(=O)c1ccco1	PANC-1	WST-1		pIC50	< 5.00
COC1=C2C[C@@H](C)C[C@H](OC)[C@H](O)[C@@H](C)/C=C(\C)[C@H](OC(N)=O)[C@@H](OC)/C=C\C=C(/C)C(=O)NC(=C(C)C1=O)C2=O	ARPE-19	MTT		pIC50	< 4.70
